According to PubChem BioAssay AID463141 (The Scripps Research Institute Molecular Screening Center, 2010):
About 350 (0.11%) of roughly 330,000 compounds were called active.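 How the source made its calls: active means activation above the mean of all tested compounds plus 3 SD (cut at about 21% in these data); inactive means the rest.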 The sample as a whole holds a higher share of actives than the screen did.

target: Caspase-3 (Homo sapiens) (UniProt P42574); experiment: activators of human procaspase-3 D3A mutant, primary screen, biochemical, absorbance, PC-3 D3A mutant, single concentration (AID 463141); details: recombinant procaspase-3 D3A, Ac-DEVD-pNA absorbance 405 nm; at 8.5 µM; active compounds read high;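 further: 0% = DMSO alone and 100% = DMSO wells spiked with extra 5 µM PC-3 D3A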
Sequence (P42574 whole entry D9A/D28A/D175A): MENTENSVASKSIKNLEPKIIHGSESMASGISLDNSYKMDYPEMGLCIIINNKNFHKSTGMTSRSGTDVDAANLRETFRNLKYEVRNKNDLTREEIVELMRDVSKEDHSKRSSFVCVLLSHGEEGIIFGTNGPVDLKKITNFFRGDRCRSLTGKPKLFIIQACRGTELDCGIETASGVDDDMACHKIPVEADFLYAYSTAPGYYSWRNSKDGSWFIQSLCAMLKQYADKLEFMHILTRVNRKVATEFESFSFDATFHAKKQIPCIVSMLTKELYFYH
Procedure, shortened: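 assay system = Procaspase-3 D3A mutant | signal = absorbance at 405 nm, 0 and 120 min | times = 1 h preincubation plus 2 h reaction at 25 °C | repeats = single replicate | read-out = % activation between DMSO and enzyme-spiked controls | medium = Zinc-free HEPES saline buffer with Triton X-100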

Compound | activation
COc1cccc(-c2cc3nc4c(c(N5CCC6(CC5)OCCO6)n3n2)CCCC4)c1 | 5.55% (inactive)
CC1CCN(C(=S)NC(=O)c2ccccc2Br)CC1 | -4.02% (inactive)
COc1ccc(/C=N/Nc2ccccc2C(=O)O)cc1 | 1% (inactive)
CN(C)CCNC(=O)C(C(=O)c1ccccc1)n1ccccc1=O (configuration not stated) | 2.49% (inactive)
O=C(CSCc1ccccc1Cl)NNC(=O)c1ccccc1 | -5.37% (inactive)
CCC(C)(C)NC(=O)C(c1ccccn1)N(C(=O)c1csnn1)c1ccccc1 (configuration not stated) | 2.32% (inactive)
O=C(NCc1cccs1)C(=O)NCC1OCCCN1S(=O)(=O)c1ccc(F)cc1 (configuration not stated) | 1.51% (inactive)
NC(=O)c1ccccc1N=Cc1ccc2ccccc2c1 | 9.74% (inactive)
Cc1ccc(NC(=O)Nc2cc(-c3ccccc3)nn2C)cc1Cl | -13.2% (inactive)
CCC(C)[C@H](NC(=O)N1CCn2c1nc1ccccc12)C(=O)NCc1ccc(OC)cc1 (some centres not stated) | 9.75% (inactive)
CCN(CC)S(=O)(=O)c1ccc(N2CCN(C)CC2)c(NC(=O)Nc2ccccc2F)c1 | 4.2% (inactive)
CCn1c(SCC(=O)NC2=NCCS2)nnc1C(C)NC(=O)c1ccccc1F (configuration not stated) | 2.41% (inactive)
CN(C)c1ccc2c(=O)[nH][nH]c(=O)c2c1 | 10.1% (inactive)
Cc1nn(C)cc1C(=O)NNC(=S)Nc1ccc(Cl)cc1 | -4.7% (inactive)
COc1ccccc1N=Cc1c(O)c2ccccc2oc1=O | 26.5% (active)
COCCCNC(=S)N(Cc1ccccc1)Cc1ccc(F)cc1 | -1.61% (inactive)
O=[N+]([O-])c1ccc(C=Nc2ccc(Cl)cc2Cl)s1 | 6.25% (inactive)
CCN(Cc1ccccc1)S(=O)(=O)c1cc(C(=O)O)ccc1OC | 5.66% (inactive)
COc1ccc2nc(Nc3nc4ccc(NC(C)=O)cc4s3)sc2c1 | 28.4% (active)

Compound | activation
COc1cccc(NC(=S)C(C#N)=C2N(C)c3ccccc3N2C)c1 | 0.38% (inactive)
COc1ccc(C)cc1NC(=O)NCc1ccccn1 | -10.4% (inactive)
COc1ccc2[nH]c3c(c2c1)CCN1C(=O)C(CC(=O)NCCc2ccccn2)C[C@H](C(=O)N2CCOCC2)[C@@]31C (some centres not stated) | 0.02% (inactive)
Cc1ccc(-c2nc(SCC(=O)Nc3ccccc3OC(F)F)c3c(C)c(C(=O)O)sc3n2)cc1 | -2.33% (inactive)
Cc1ccccc1CSCCNC(=O)c1ccc(N(C)S(=O)(=O)c2ccccc2)cc1 | -1.26% (inactive)
COc1ccc(CN2CCN(C(=O)CCC(=O)Nc3nnc(C(C)C)s3)CC2)cc1F | -6.44% (inactive)
COc1cc(NC(=O)c2ccc(-c3csc(C)n3)cc2)c(OC)cc1Cl | 3.93% (inactive)
C[C@H](CO)N1C[C@H](C)[C@@H](CN(C)S(=O)(=O)c2ccc(F)cc2)Oc2ccc(NC(=O)CCC(F)(F)F)cc2C1=O | 7.71% (inactive)
Cc1[nH]n(C(N)=S)c(=O)c1N=Nc1ccc(Cl)cc1Cl | -2.96% (inactive)
c1cnc(N2CCN(c3ccc4ccccc4n3)CC2)nc1 | 2.75% (inactive)
COC(=O)[C@@H]1C[C@@]2(O)[C@H](O)[C@H](O)[C@H](O)C[C@H]2N1Cc1ccc(C(C)(C)C)cc1 | 1.49% (inactive)
COc1cc(N=Cc2c(O)c3ccccc3oc2=O)c(OC)cc1Cl | 3.99% (inactive)
COc1cc(CNCc2cccs2)cc(Br)c1OC | 2.29% (inactive)
CC(C)NC(=S)N1CCN(S(C)(=O)=O)CC1 | 9.6% (inactive)
COc1ccccc1/C=C/C=N/n1c(-c2ccc(Cl)cc2Cl)n[nH]c1=S | -14.5% (inactive)
COc1ccc(/C=N/Nc2nc3ccccc3c(=O)[nH]2)cc1 | 30.4% (active)
CCCNC(=O)CN(Cc1ccccc1F)S(=O)(=O)c1ccc(C)cc1 | 4.46% (inactive)
CCN1CCN(C(=O)C2(NC(=O)Nc3cccc(F)c3)CCCCC2)CC1 | -1.86% (inactive)
Cc1cccc(NC(=O)c2cccc(C(=O)Nc3cccc(C)c3C)n2)c1C | -5.05% (inactive)

Compound | activation
CCOC(=O)CCC(=O)OCC(=O)NC(C)C1CC2CCC1C2 (configuration not stated) | 2.01% (inactive)
Cc1ccc(NC2CCCN(C(=O)CCc3cn[nH]c3)C2)cc1C (configuration not stated) | 8.07% (inactive)
Cc1nn(C)cc1CNC(=O)Nc1ccc(Cl)cc1 | 31.2% (active)
CN(CC(=O)NC1CCN(Cc2ccccc2)CC1)S(=O)(=O)c1ccc(Cl)s1 | 5.81% (inactive)
COC(=O)c1cnc(Nc2cc(C)ccc2OC)c2ccccc12 | 35.2% (active)
COC(=O)c1cc(OC)c(OC)cc1NC(=O)C1CCCO1 (configuration not stated) | -0.83% (inactive)
O=C(CCNc1n[nH]c(=O)[nH]c1=O)N/N=C\c1ccc(Br)cc1 | -3.48% (inactive)
COC(=O)Cc1c(C)c2ccc(OCC(=O)NCc3ccc4c(c3)OCO4)cc2oc1=O | 0.37% (inactive)
Cc1cc(C)n(-c2nc(O)cc(=O)[nH]2)n1 | 13.4% (inactive)
CC(C)OC(=O)c1cc(NC(=O)C2C3CCC(O3)C2C(=O)O)cc(C(=O)OC(C)C)c1 (configuration not stated) | -5.36% (inactive)
O=C(NCCS(=O)(=O)c1ccc(Br)cc1)c1ccccc1Cl | 3.23% (inactive)
COC(=O)C(C(=O)Nc1cccc(Cl)c1C)C1CCCC1 (configuration not stated) | 1.15% (inactive)
O=C(COc1ccccc1Cl)N1N=C(c2cccs2)CC1c1ccco1 (configuration not stated) | 4.79% (inactive)
O=S(=O)(O)Oc1c[nH]c2ccccc12 | 4.41% (inactive)
O=C(CCCn1c(=O)c2sccc2n(CC(=O)NCC2CCCO2)c1=O)NCc1ccco1 (configuration not stated) | 3.97% (inactive)
CC1(C)Cc2c(C#N)c(SCc3nc4ccccc4[nH]3)nc(N3CCOCC3)c2CO1 | 30.9% (active)
CCOc1ccc(S(=O)(=O)NCCSc2ccccc2)cc1 | -4.36% (inactive)
COC(=O)Cc1cnc(NC(=O)CSc2nc(C(C)C)cc(=O)[nH]2)s1 | 5.45% (inactive)
CC(C)COP(=O)(c1ccc(N(C)C)cc1)C(Nc1ccccc1)c1cccnc1 (configuration not stated) | 5.66% (inactive)
